Results taken from ChEMBL document CHEMBL1144020, “Development of prodrug 4-chloro-3-(5-methyl-3-{[4-(2-pyrrolidin-1-ylethoxy)phenyl]amino}-1,2,4-benzotriazin-7-yl)phenyl benzoate (TG100801): a topically administered therapeutic candidate in clinical trials for the treatment of age-related macular degeneration” (J Med Chem, 2008).
Values belong to the compound of their own block, whether it stands above or below them.

Legend:
[1] = Stability at 120 degC after 1 hr; assay type: physicochemical; details: read-out: Stability
Procedure, shortened: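 Prodrugs at 0.5% in 0.5% HPMC/5% dextrose, pH 6.7, in closed vials, autoclaved at 120 °C for 1 h. After cooling, percent remaining was assessed by reverse-phase HPLC with diode-array and ELSD detection.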

[2] = Stability in Dutch-belted rabbit eye assessed as hydrolysis rate; assay type: ADME, tissue-based, Oryctolagus cuniculus
Procedure, shortened: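 Two Dutch-Belted rabbit eyeballs were homogenized in 1× RIPA buffer. Prodrug (from 1 mg/mL DMSO stock) was added to a final 5 µg/mL and kept at 37 °C, sampled at 0, 0.25, 1, 2 and 6 h. Controls were prodrug in RIPA buffer for 120 min at 37 °C. Supernatants were analyzed by LC/MS/MS for prodrug and released parent phenol.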

[3] = molecular target: Proto-oncogene tyrosine-protein kinase Src (Homo sapiens, UniProt P12931); assay: Inhibition of Src
Sequence of Proto-oncogene tyrosine-protein kinase Src (P12931 2-536 limits assumed): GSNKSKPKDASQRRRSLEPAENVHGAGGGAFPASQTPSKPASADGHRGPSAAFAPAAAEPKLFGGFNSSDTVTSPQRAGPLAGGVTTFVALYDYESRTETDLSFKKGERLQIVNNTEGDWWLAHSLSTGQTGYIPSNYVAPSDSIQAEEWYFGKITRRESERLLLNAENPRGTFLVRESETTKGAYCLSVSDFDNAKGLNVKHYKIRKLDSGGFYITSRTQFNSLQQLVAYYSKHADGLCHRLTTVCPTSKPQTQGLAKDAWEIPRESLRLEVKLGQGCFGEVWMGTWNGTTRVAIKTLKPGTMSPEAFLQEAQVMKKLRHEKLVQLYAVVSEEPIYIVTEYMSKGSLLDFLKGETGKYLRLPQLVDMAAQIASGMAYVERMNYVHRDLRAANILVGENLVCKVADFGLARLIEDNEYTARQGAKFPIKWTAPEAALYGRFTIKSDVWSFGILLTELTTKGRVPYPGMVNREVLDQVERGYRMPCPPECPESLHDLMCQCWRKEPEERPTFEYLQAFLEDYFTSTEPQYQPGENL

[4] = molecular target: Vascular endothelial growth factor receptor 2 (Homo sapiens, UniProt P35968); assay: Inhibition of VEGFR2
Sequence of Vascular endothelial growth factor receptor 2 (P35968 whole entry): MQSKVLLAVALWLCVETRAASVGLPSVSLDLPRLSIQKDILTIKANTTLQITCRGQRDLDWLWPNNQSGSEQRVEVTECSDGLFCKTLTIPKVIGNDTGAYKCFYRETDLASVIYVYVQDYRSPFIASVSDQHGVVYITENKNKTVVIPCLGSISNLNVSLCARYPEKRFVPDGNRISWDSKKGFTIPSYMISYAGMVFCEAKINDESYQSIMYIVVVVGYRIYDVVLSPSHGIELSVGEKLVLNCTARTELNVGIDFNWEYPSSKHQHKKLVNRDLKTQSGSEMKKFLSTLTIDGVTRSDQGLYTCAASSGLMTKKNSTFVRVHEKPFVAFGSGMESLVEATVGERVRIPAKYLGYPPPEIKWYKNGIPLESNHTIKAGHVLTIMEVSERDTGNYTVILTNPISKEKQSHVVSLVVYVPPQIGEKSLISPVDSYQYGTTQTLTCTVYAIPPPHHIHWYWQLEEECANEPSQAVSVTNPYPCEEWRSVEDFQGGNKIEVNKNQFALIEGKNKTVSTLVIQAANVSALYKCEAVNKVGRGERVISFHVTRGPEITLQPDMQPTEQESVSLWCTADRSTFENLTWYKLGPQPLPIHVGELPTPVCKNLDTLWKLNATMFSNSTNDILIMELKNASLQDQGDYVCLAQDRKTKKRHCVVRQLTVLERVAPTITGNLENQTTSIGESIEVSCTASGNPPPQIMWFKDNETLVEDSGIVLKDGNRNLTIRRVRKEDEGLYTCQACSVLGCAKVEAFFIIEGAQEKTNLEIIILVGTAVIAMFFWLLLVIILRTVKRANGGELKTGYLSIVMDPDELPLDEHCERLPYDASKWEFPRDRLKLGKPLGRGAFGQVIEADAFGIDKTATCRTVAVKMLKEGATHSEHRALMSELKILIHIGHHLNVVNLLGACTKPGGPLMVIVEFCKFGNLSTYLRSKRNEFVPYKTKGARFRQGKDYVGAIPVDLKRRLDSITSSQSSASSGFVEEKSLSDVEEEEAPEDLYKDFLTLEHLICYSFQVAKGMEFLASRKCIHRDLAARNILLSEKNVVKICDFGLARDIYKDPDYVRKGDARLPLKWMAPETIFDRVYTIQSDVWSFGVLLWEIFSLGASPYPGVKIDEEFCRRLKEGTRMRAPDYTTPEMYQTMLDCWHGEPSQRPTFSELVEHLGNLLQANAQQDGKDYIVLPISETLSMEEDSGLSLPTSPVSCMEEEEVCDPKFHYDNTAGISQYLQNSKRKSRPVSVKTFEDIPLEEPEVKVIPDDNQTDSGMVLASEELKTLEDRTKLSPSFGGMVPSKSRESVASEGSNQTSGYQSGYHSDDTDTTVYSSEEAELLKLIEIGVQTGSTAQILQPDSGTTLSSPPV

[5] = molecular target: Tyrosine-protein kinase Yes (Homo sapiens, UniProt P07947); assay: Inhibition of YES
Sequence of Tyrosine-protein kinase Yes (P07947 whole entry): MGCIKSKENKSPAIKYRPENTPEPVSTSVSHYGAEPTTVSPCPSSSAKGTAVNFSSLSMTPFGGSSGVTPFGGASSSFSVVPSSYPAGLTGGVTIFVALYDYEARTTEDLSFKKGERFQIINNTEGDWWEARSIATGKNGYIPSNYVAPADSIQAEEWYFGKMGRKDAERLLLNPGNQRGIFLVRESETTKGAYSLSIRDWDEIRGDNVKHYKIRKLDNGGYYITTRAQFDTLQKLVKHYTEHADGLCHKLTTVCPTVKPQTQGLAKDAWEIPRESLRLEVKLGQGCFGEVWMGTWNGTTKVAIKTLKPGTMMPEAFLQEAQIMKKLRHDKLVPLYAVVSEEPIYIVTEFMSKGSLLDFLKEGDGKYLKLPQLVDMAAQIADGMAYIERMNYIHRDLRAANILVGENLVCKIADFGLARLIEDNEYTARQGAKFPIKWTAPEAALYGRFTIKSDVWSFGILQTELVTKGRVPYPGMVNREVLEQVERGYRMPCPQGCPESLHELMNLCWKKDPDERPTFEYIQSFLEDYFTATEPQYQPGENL

[6] = Tmax in C57BL/6 mouse retina at 172 nM instilled per eye; assay type: ADME, organism-based; details: topical or ocular, 172 nM per eye
Procedure, shortened: (§1)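 Male C57BL/6 mice got one 10 µL eye drop of prodrug (100 µg, 172 nmol per eye). Composite sampling at 0.5, 1, 3, 7 and 24 h post-instillation. Cornea, retina and pooled sclera/choroid were collected, with plasma at euthanasia. Tissues were homogenized in RIPA and extracted with acetonitrile. Prodrug and parent were measured by LC/MS/MS against matrix standards; AUC by linear trapezoidal rule on means.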

[7] = Cmax in C57BL/6 mouse retina at 172 nM instilled per eye; assay type: ADME, organism-based; parameters: dose 172 nM, route ophthalmic; details: topical or ocular, 172 nM per eye; procedure, shortened: as §1
[8] = AUC (0 to 24 hrs) in C57BL/6 mouse retina at 172 nM instilled per eye; assay type: ADME, organism-based; parameters: dose 172 nM, time < 24 hr, route ophthalmic; details: topical or ocular, 172 nM per eye; procedure, shortened: as §1
[9] = Tmax in C57BL/6 mouse choroid/sclera at 172 nM instilled per eye; assay type: ADME, organism-based; details: topical or ocular, 172 nM per eye; procedure, shortened: as §1
[10] = Cmax in C57BL/6 mouse choroid/sclera at 172 nM instilled per eye; assay type: ADME, organism-based; parameters: dose 172 nM, route ophthalmic; details: topical or ocular, 172 nM per eye; procedure, shortened: as §1
[11] = organism: Mus musculus; assay: Tmax in C57BL/6 mouse choroid/sclera assessed as 4-chloro-3-{5-methyl-3-[4-(2-pyrrolidin-1-yl-ethoxy)phenylamino]benzo[1,2,4]triazin-7-yl}phenol at 172 nM instilled per eye; assay type: ADME, organism-based; details: in vivo, topical_or_ocular, 0.172 µM; procedure, shortened: as §1
[12] = organism: Mus musculus; assay: Cmax in C57BL/6 mouse choroid/sclera assessed as 4-chloro-3-{5-methyl-3-[4-(2-pyrrolidin-1-yl-ethoxy)phenylamino]benzo[1,2,4]triazin-7-yl}phenol at 172 nM instilled per eye; assay type: ADME, organism-based; parameters: dose 172 nM, route ophthalmic; details: in vivo, topical_or_ocular, 0.172 µM; procedure, shortened: as §1
[13] = organism: Mus musculus; assay: AUC (0 to 24 hrs) in C57BL/6 mouse choroid/sclera assessed as 4-chloro-3-{5-methyl-3-[4-(2-pyrrolidin-1-yl-ethoxy)phenylamino]benzo[1,2,4]triazin-7-yl}phenol at 172 nM instilled per eye; assay type: ADME, organism-based; parameters: dose 172 nM, time < 24 hr, route ophthalmic; details: in vivo, topical_or_ocular, 0.172 µM; procedure, shortened: as §1
[14] = organism: Mus musculus; assay: Tmax in C57BL/6 mouse cornea assessed as 4-chloro-3-{5-methyl-3-[4-(2-pyrrolidin-1-yl-ethoxy)phenylamino]benzo[1,2,4]triazin-7-yl}phenol at 172 nM instilled per eye; assay type: ADME, organism-based; details: in vivo, topical_or_ocular, 0.172 µM; procedure, shortened: as §1
[15] = organism: Mus musculus; assay: Cmax in C57BL/6 mouse cornea assessed as 4-chloro-3-{5-methyl-3-[4-(2-pyrrolidin-1-yl-ethoxy)phenylamino]benzo[1,2,4]triazin-7-yl}phenol at 172 nM instilled per eye; assay type: ADME, organism-based; parameters: dose 172 nM, route ophthalmic; details: in vivo, topical_or_ocular, 0.172 µM; procedure, shortened: as §1
[16] = AUC (0 to 24 hrs) in C57BL/6 mouse choroid/sclera at 172 nM instilled per eye; assay type: ADME, organism-based; parameters: dose 172 nM, time < 24 hr, route ophthalmic; details: topical or ocular, 172 nM per eye; procedure, shortened: as §1
[17] = Tmax in C57BL/6 mouse cornea at 172 nM instilled per eye; assay type: ADME, organism-based; details: topical or ocular, 172 nM per eye; procedure, shortened: as §1
[18] = Cmax in C57BL/6 mouse cornea at 172 nM instilled per eye; assay type: ADME, organism-based; parameters: dose 172 nM, route ophthalmic; details: topical or ocular, 172 nM per eye; procedure, shortened: as §1
[19] = AUC (0 to 24 hrs) in C57BL/6 mouse cornea at 172 nM instilled per eye; assay type: ADME, organism-based; parameters: time < 24 hr, dose 172 nM, route ophthalmic; details: topical or ocular, 172 nM per eye; procedure, shortened: as §1
[20] = Plasma concentration in C57BL/6 mouse after 24 hrs; assay type: ADME, organism-based
[21] = organism: Mus musculus; assay: Tmax in C57BL/6 mouse retina assessed as 4-chloro-3-{5-methyl-3-[4-(2-pyrrolidin-1-yl-ethoxy)phenylamino]benzo[1,2,4]triazin-7-yl}phenol at 172 nM instilled per eye; assay type: ADME, organism-based; details: in vivo, topical_or_ocular, 0.172 µM; procedure, shortened: as §1
[22] = organism: Mus musculus; assay: Cmax in C57BL/6 mouse retina assessed as 4-chloro-3-{5-methyl-3-[4-(2-pyrrolidin-1-yl-ethoxy)phenylamino]benzo[1,2,4]triazin-7-yl}phenol at 172 nM instilled per eye; assay type: ADME, organism-based; parameters: dose 172 nM, route ophthalmic; details: in vivo, topical_or_ocular, 0.172 µM; procedure, shortened: as §1
[23] = organism: Mus musculus; assay: AUC (0 to 24 hrs) in C57BL/6 mouse retina assessed as 4-chloro-3-{5-methyl-3-[4-(2-pyrrolidin-1-yl-ethoxy)phenylamino]benzo[1,2,4]triazin-7-yl}phenol at 172 nM instilled per eye; assay type: ADME, organism-based; parameters: time < 24 hr, dose 172 nM, route ophthalmic; details: in vivo, topical_or_ocular, 0.172 µM; procedure, shortened: as §1
[24] = organism: Mus musculus; assay: AUC (0 to 24 hrs) in C57BL/6 mouse cornea assessed as 4-chloro-3-{5-methyl-3-[4-(2-pyrrolidin-1-yl-ethoxy)phenylamino]benzo[1,2,4]triazin-7-yl}phenol at 172 nM instilled per eye; assay type: ADME, organism-based; parameters: time < 24 hr, dose 172 nM, route ophthalmic; details: in vivo, topical_or_ocular, 0.172 µM; procedure, shortened: as §1
[25] = organism: Mus musculus; assay: Tmax in C57BL/6 mouse plasma assessed as 4-chloro-3-{5-methyl-3-[4-(2-pyrrolidin-1-yl-ethoxy)phenylamino]benzo[1,2,4]triazin-7-yl}phenol at 172 nM instilled per eye; assay type: ADME, organism-based; details: in vivo, topical_or_ocular, 0.172 µM; procedure, shortened: as §1
[26] = organism: Mus musculus; assay: Cmax in C57BL/6 mouse plasma assessed as 4-chloro-3-{5-methyl-3-[4-(2-pyrrolidin-1-yl-ethoxy)phenylamino]benzo[1,2,4]triazin-7-yl}phenol at 172 nM instilled per eye; assay type: ADME, organism-based; parameters: dose 172 nM, route ophthalmic; details: in vivo, topical_or_ocular, 0.172 µM; procedure, shortened: as §1
[27] = test system: Mus musculus; assay: Reduction of bruch's membrane rupture in laser-induced choroidoal neovascularization in mouse administered topically at 0.61% w/v after 14 days relative to control; assay type: functional; parameters: scale not given: the % may be the effect or the level left
Procedure, shortened: (§2)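 Laser rupture of Bruch's membrane in female C57BL/6J mice aged 4–5 weeks, ketamine-anesthetized; only bubble-forming burns were counted. Eight mice/group got one 10 µL drop of vehicle, 0.61% or 1.83% w/v prodrug t.i.d., 4 h apart, with the fellow eye untreated; a fourth group had no treatment. On day 14, mice were perfused with fluorescein-dextran and CNV area was measured on choroidal flatmounts. Linear mixed model with Dunnett adjustment.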

[28] = test system: Mus musculus; assay: Reduction of bruch's membrane rupture in laser-induced choroidoal neovascularization in mouse administered topically at 1.83% w/v after 14 days relative to control; assay type: functional; parameters: scale not given: the % may be the effect or the level left; procedure, shortened: as §2
[29] = test system: Mus musculus; assay: Reduction of VEGF-induced retinal leak in BALB/c mouse administered topically at 210 nM q.d; assay type: functional; parameters: scale not given: the % may be the effect or the level left

remaining at 1 h [1]: > 90%
Stability [2]: 1.7 ng/mL/h
Compound: Cc1cc(-c2cc(OC(=O)c3c(Cl)cccc3Cl)ccc2Cl)cc2nnc(Nc3ccc(OCCN4CCCC4)cc3)nc12

remaining at 1 h [1]: > 90%
Compound: Cc1cc(-c2cc(OC(=O)c3ccc(CN4CCOCC4)cc3)ccc2Cl)cc2nnc(Nc3ccc(OCCN4CCCC4)cc3)nc12

IC50 [3]: ≥ 10 µM
IC50 [4]: ≥ 10 µM
IC50 [5]: ≥ 2.5 µM
remaining at 1 h [1]: > 90%
Stability [2]: 288 ng/mL/h
Tmax at 0.172 µM [6]: 24 h
Cmax at 0.172 µM [7]: 5.3 µM
AUC(0-t) at 24 h, 0.172 µM [8]: 63000 ng·h/mL
Tmax at 0.172 µM [9]: 24 h
Cmax at 0.172 µM [10]: 27 µM
Tmax [11]: 24 h
Cmax [12]: 29 µM
AUC [13]: 540000 ng·h/mL
Tmax [14]: 7 h
Cmax [15]: 33 µM
AUC(0-t) at 24 h, 0.172 µM [16]: 430000 ng·h/mL
Tmax at 0.172 µM [17]: 24 h
Cmax at 0.172 µM [18]: 3.7 µM
AUC(0-t) at 24 h, 0.172 µM [19]: 55000 ng·h/mL
concentration at 24 h [20]: < 1 ng/mL
Tmax [21]: 24 h
Cmax [22]: 2.4 µM
AUC [23]: 35000 ng·h/mL
AUC [24]: 670000 ng·h/mL
Tmax [25]: 24 h
Cmax [26]: 0.005 µM
Compound: Cc1cc(-c2cc(OC(=O)c3ccccc3)ccc2Cl)cc2nnc(Nc3ccc(OCCN4CCCC4)cc3)nc12 [TG100-801]
Activity [27]: 46%
Activity [28]: 35%
Activity [29]: 100%
